Screening results: PubChem BioAssay, The Scripps Research Institute Molecular Screening Center
MBD2 inh = blocks human MBD2 binding to methylated DNA; Q9UBB5; TR-FRET, MBD2 binding to methylated oligonucleotide; inhibition, % at 4.4 µM; 0.31% of 370,000 active; AID 686964; in the data active = inhibition above about 13%
LEDGF integ inh = blocks HIV-1 LEDGF/p75-dependent DNA integration | TR-FRET IN-LEDGF/p75 DNA integration, Eu/Cy5 | inhibition, % at 3.7 µM | AID 743269 | 0.64% of 370,000 active;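 active = inhibition above the screen-wide mean plus 3 SD, cut at about 13% in these data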;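 note: signal is the Cy5 over europium emission ratio at 671 and 618 nm; 0% = plate median of compound wells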
ASAP1 GAP inh = inhibitors of human ASAP1 ArfGAP activity | 0.19% of 360,000 active | ASAP1-stimulated ARF1 GTP hydrolysis, GDP FP detection | AID 624377 | inhibition, % at 16.5 µM; in the data active = inhibition above about 25%;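 note: 0% = vehicle with enzyme and substrate and 100% = no enzyme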
TCR-CD3 inh = human TCR-CD3 binding inhibition; TAMRA-labeled TCR probe fluorescence, biochemical; inhibition, % at 9.4 µM; 0.37% of 360,000 active; AID 651800;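 note: recombinant mutant TCR 2C K166C tagged with TAMRA read by polarization; 0% = receptor in buffer alone and 100% = receptor with positive control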
ARFGAP1 inhibitor = inhibits rat ARF GTPase activating protein 1. Arfgap1-stimulated ARF1 GTP hydrolysis, GDP FP detection. AID 651572. inhibition, % at 16.5 µM. Q62848. 0.26% of 360,000 active;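 active = inhibition above a per-plate limit, mean inhibition of low control wells plus 3 SD, cut at about 25% in these data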;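 note: 0% = DMSO wells with enzyme and 100% = wells lacking Arfgap1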
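Repeats: one replicate per compound; assay system: rat Arfgap1 catalytic domain, aa 1-136; times: enzyme reaction 120 min at 25 °C after 20 min preincubation; detection: FP of antibody-bound GDP Alexa 633 tracer, ex 620/em 688 nm; benchmarks: high control wells lacking Arfgap1, low control full reaction with DMSO; reagent: human ARF1(Δ1-17)-GTP substrate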
UHRF1 binding = human UHRF1 methylated DNA binding inhibitors | Q96T88 | inhibition, % at 4.4 µM | 0.75% of 370,000 active | UHRF1 binding to methylated oligo, TR-FRET; in the data active = inhibition above about 21%;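 note: UHRF1 SRA domain binding a hemimethylated CpG hairpin DNA probe; 0% = median of test compound wells and 100% = reference inhibitor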
Target sequence (Q96T88 whole entry, looked up, the tested form may be a part): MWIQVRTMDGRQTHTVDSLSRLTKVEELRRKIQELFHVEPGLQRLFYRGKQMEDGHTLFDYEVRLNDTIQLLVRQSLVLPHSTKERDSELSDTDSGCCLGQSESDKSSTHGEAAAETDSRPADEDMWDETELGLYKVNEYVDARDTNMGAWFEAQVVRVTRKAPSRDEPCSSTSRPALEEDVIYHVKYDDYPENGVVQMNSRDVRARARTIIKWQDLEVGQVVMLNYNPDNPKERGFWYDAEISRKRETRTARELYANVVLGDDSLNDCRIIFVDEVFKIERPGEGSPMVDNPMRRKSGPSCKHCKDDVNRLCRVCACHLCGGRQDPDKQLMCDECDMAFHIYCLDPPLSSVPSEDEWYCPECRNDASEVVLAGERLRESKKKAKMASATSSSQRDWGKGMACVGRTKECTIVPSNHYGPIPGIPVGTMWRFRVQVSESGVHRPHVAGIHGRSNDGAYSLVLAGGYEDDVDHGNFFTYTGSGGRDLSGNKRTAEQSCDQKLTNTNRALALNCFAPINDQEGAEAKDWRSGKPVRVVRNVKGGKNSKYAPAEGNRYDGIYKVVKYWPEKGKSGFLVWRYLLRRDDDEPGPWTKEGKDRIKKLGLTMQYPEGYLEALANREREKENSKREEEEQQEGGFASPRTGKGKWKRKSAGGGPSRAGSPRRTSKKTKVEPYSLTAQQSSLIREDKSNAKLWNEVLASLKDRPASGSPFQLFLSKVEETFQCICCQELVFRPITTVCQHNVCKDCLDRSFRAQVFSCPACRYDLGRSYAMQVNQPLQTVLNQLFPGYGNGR
ASAP1 inh confirm = ASAP1 inhibition confirmed | shares compounds with ASAP1 GAP inh | ASAP1-stimulated Arf1 GTPase, GDP fluorescence polarization | inhibition, % at 16.5 µM | 37% of 620 active;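 active = mean inhibition over triplicates exceeds the hit threshold derived for the earlier primary screening run, cut at about 25% in these data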
ARFGAP1 inh conf = confirmation of rat ARFGAP1 inhibitors | 30% of 890 active | ARFGAP1-stimulated ARF1 GTP hydrolysis, GDP tracer FP | AID 651608 | inhibition, % at 16.5 µM | shares compounds with ARFGAP1 inhibitor;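 active = average inhibition over triplicates above the hit cutoff set in the earlier primary screen, cut at about 25% in these data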;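 note: 0% = Arfgap1 plus ARF1-GTP with DMSO and 100% = wells lacking Arfgap1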
BSA TAMRA ctr = counter-screen for TCR-CD3 interaction inhibitors: BSA probe | 10% of 1,200 active | inhibition, % at 9.4 µM | shares compounds with TCR-CD3 inh | TAMRA-labeled BSA probe fluorescence counterscreen; in the data active = inhibition above about 23%;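 note: 0% = buffer low control and 100% = reference high control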
TCR-CD3 conf = TCR-CD3 interaction inhibition, confirmation. shares compounds with TCR-CD3 inh. TAMRA-labeled TCR probe fluorescence binding assay. inhibition, % at 9.4 µM. 48% of 1,200 active. AID 652036
Active calls of the source: *; / = no result given; + = active, no number; ! = repeats disagree. Most compounds without a hit are left out; they make up all but 2% or so of the library. Cut-off read from the data, not from the text of the source, unless noted: active = inhibition above about 19%; inactive = the rest.

SMILES	MBD2 inh	LEDGF integ inh	ASAP1 GAP inh	TCR-CD3 inh	ARFGAP1 inhibitor	UHRF1 binding	ASAP1 inh confirm	ARFGAP1 inh conf	others
CN(CC(=O)Nc1ccc(OC(F)(F)F)cc1)C(=O)c1ccccc1SCC(=O)N1CCCC1	-5.0	2.0	-7.0	0.1	-6.8	-0.9	/	/
CCC(CC)NC(=O)O[C@H]1CC[C@@]23CCCN2C(=O)CCC[C@H]3C1	3.5	-2.4	/	/	/	1.0	/	/
Nc1nnnn1/N=C/c1ccc(F)cc1	-2.6	-3.7	-7.8	1.4	3.6	-1.9	/	/
CCN1CCN(Cc2ccc(NC(=O)c3cc(NC(=O)c4cncc(-c5cccs5)c4)cc(OC)c3)cc2C(F)(F)F)CC1	-1.9	-0.1	37.4*	16.8	52.0*	14.1	81.6*	91.6*
CNc1ccccc1/C(O)=C(\C#N)C(=O)NCc1cccs1	-2.9	5.9	/	/	/	-0.6	/	/
Cc1ccc(C)c(NS(=O)(=O)c2ccc3c(c2)NC(=O)CCS3)c1	2.0	2.0	-8.8	-3.3	-6.5	2.2	/	/
CCOC(=O)c1sc(N/N=C/c2cccc(C)c2)nc1C	5.0	-0.2	-4.9	1.6	1.3	-1.6	/	/
COc1ccc(/C=N\NC(=O)c2ccc([N+](=O)[O-])c(C)c2)cc1COc1ccccc1C(N)=O	4.3	0.1	47.4*	0.1	78.5*	2.7	87.8*	122.9*
Cc1ccc2nc(SCC(=O)N3CCC(C)CC3)nc(=O)n2c1	-1.0	-3.3	36.8*	3.2	62.0*	3.4	42.9*	69.2*
Cc1nc(-c2nnc(SCC(=O)Nc3ccc(Cl)cc3)n2C)cs1	3.6	-2.8	-13.8	-0.5	-0.2	-2.0	/	/
Cc1cc(C)cc(OCC(=O)NNC(=O)C2CCCO2)c1 (configuration not stated)	-3.3	5.9	-3.0	-2.5	5.8	-0.9	/	/
NC(=O)C1CCN(C2=C(Cl)C(=O)c3ccccc3C2=O)CC1	-13.3	4.2	41.5*	4.1	29.3*	-19.4	17.1	0.9
Cc1ccc([N+](=O)[O-])cc1-c1ccc(/C=C(\C#N)c2[nH]nc(N)c2C#N)o1	-2.9	0.9	41.2*	13.4	45.2*	-0.4	55.6*	57.5*
Nc1ccc2nc(-c3cccc(-c4nc5ccc(N)cc5[nH]4)n3)[nH]c2c1	0.1	-7.2	+	23.9*	+	0.9	+	+	BSA TAMRA ctr=-50.4;TCR-CD3 conf=46.9*
Cc1nc(SCC(=O)Nc2nnc(C(C)C)s2)n[nH]1	2.4	-5.1	5.9	-0.5	5.6	1.6	/	/
O=C(COc1ccc2oc(-c3ccco3)cc(=O)c2c1)N1CCCCC1	-8.6	-0.4	32.3*	3.0	80.5*	-7.7	41.6*	71.6*
CCOC(=O)[C@]12CCCC=C1N(Cc1ccc(OC)cc1)C(=O)[C@@H]2CC(=O)N1CCN(C(=O)C2CC2)CC1	-2.9	0.6	/	/	/	0.8	/	/
Cc1cc(C(=O)COC(=O)c2n[nH]c3ccccc23)c(C)n1C	1.4	1.4	34.3*	2.6	32.8*	1.8	35.2*	52.2*
COc1cccc(/C=N/NC(=O)N/N=C/c2cccc(OC)c2O)c1O	-1.5	-0.5	31.2*	4.7	63.6*	-6.1	81.2*	94.6*
CCOc1ccc(C(=O)Nc2cccc(-c3cc4ccccc4oc3=O)c2)cc1[N+](=O)[O-]	-4.6	-2.2	25.9*	6.8	42.4*	-0.5	36.8*	46.4*
Cc1cccc(C)c1NC(=O)C1(C)CN(S(C)(=O)=O)CC(=O)N1CC(F)(F)F (configuration not stated)	-3.5	3.0	5.8	-0.3	-18.0	-0.4	/	/
O=C(NC(=S)NNC(=O)c1ccccc1O)c1ccccc1	0.5	-4.1	-7.6	12.5	-0.1	0.2	/	/
Cc1ccc(NC(=O)C(OC(=O)c2ccc(NC(N)=O)cc2)c2ccccc2)cc1Cl (configuration not stated)	-2.1	-2.3	27.5*	45.8*	10.6	2.0	19.4	/	BSA TAMRA ctr=17.6;TCR-CD3 conf=31.7*
COC(=O)CNC(=O)C1CCN(S(=O)(=O)c2cnc[nH]2)CC1	0.8	2.0	-0.7	7.4	11.2	-2.7	/	/
CCOc1ccc(C(=O)Nc2cc(-c3nc4ccccc4[nH]3)ccc2Cl)cc1[N+](=O)[O-]	-6.9	0.8	68.5*	25.1*	109.4*	-2.2	123.2*	151.3*	BSA TAMRA ctr=19.5;TCR-CD3 conf=39.6*
SMILES	MBD2 inh	LEDGF integ inh	ASAP1 GAP inh	TCR-CD3 inh	ARFGAP1 inhibitor	UHRF1 binding	ASAP1 inh confirm	ARFGAP1 inh conf	others
CCN1CCN(Cc2ccc(NC(=O)c3ccc(C)c(NC(=O)c4c[nH]c5cc(C(F)(F)F)ccc5c4=O)c3)cc2C(F)(F)F)CC1	-1.2	-1.9	43.2*	24.4*	44.8*	1.3	53.1*	69.9*	BSA TAMRA ctr=10.9;TCR-CD3 conf=20.9*!
CCCCCCNC(=O)C1CSCCS(=O)(=O)N1Cc1ccc(OC)cc1 (configuration not stated)	2.2	0.5	/	/	/	-4.8	/	/
CSc1ccc(OCC(=O)Nc2ccc(N3CCOCC3)c(Cl)c2)cc1	9.2	-6.9	0.8	0.2	8.7	4.4	/	/
COc1ccc(Cl)cc1NC(=S)NCc1ccco1	4.3	2.9	1.0	-0.9	4.8	-2.1	/	/
O=C(N/N=C/c1ccc(Cl)c([N+](=O)[O-])c1)c1ccc2c(c1)OCCO2	1.7	-2.8	82.5*	-0.2	65.5*	-1.1	103.7*	99.2*
COC(=O)c1ccc(COc2ccc(/C=C(\C#N)c3nc4ccccc4[nH]3)cc2OC)o1	-5.6	2.9	35.5*	2.6	61.1*	-5.4	78.4*	108.3*
CCCCN(CC)CCCNC(=O)c1cc2c(-c3ccc(OC)c(OC)c3)nn(C)c2s1	11.8	-3.7	34.2*	-4.6	26.5*	23.6*	72.4*	74.1*
COC(=O)[C@]12C[C@H](CC(=O)N3CCN(C(=O)c4ccco4)CC3)C(=O)N(CCc3ccc(OC)c(OC)c3)C1=C[C@H](C(C)C)O[C@@H]2C1CC1	-2.9	2.7	/	/	/	-0.6	/	/
C[n+]1c(-c2ccc(C=NNC(=O)c3ccc(C(=O)NN=Cc4ccc(-c5cn6ccccc6[n+]5C)cc4)cc3)cc2)cn2ccccc21	22.9*	31.1*	41.5*	0.0	65.9*	37.4*	50.4*	90.0*
COc1ccccc1C=NNC(=O)NN=Cc1ccccc1OC	1.3	-0.3	29.9*	1.6	57.5*	-2.6	52.5*	67.5*
